≈ marks a conversion by molar mass, not a printed value.
Tests used:
[1] = tested on: Mycobacterium tuberculosis; assay: Antimycobacterial activity against Mycobacterium bovis BCG; format: functional; conditions: variant bovis BCG
[2] = tested on: Mycobacterium tuberculosis; assay: Growth inhibition of Mycobacterium bovis BCG infected in PBMC assessed as decrease in [3H]-uridine incorporation at <= IC20 after 72 hrs by microbeta scintillation counting analysis; format: functional, variant bovis BCG
Outline: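 PBMCs at 1.5x10^4/well; non-adherent cells are washed off after 24 h. Adherent monocytes are cultured 6 days, then infected with BCG at MOI 3 for 4 h and washed three times. Drugs are added at concentrations at or below the THP-1 IC20 for 72 h.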

SMILES	MIC [1] [µM]	growth inhibition (GI) [2] [%]
O=C(NNCCCN1CCC(N2c3ccccc3Sc3ccc(Cl)cc32)CC1)c1ccncc1	1 (≈ 0.494 µg/mL)	>90
O=C(NNCCCN1c2ccccc2Sc2ccccc21)c1ccccc1	26.6 (≈ 9.99 µg/mL)	40
O=C(NNCCCN1c2ccccc2Sc2ccc(Cl)cc21)c1ccccc1	12.2 (≈ 5 µg/mL)	40
O=C(NNCCCN1c2ccccc2Sc2ccc(Cl)cc21)c1ccncc1	2.44 (≈ 1 µg/mL)	>90
O=C(NNCCCN1c2ccccc2Sc2ccccc21)c1ccncc1	13.3 (≈ 5.01 µg/mL)	>90
O=C(NNCCCN1c2ccccc2CCc2ccccc21)c1ccncc1	13.4 (≈ 5 µg/mL)	>90
CN(C)CCCN1c2ccccc2Sc2ccc(Cl)cc21 [CHLORPROMAZINE]	4 (≈ 1.28 µg/mL)	40
NNC(=O)c1ccncc1 [ISONIAZID]	0.015 (≈ 0.00206 µg/mL)	>90

From ChEMBL document CHEMBL4184228, “Reversed isoniazids: Design, synthesis and evaluation against Mycobacterium tuberculosis” (Bioorg Med Chem, 2018)
